Measured values from different studies.
Protocols differ between the studies behind these lines.
Target: cAMP-dependent protein kinase catalytic subunit beta (PRKACB, Homo sapiens, UniProt P22694)
Technique: competition with immobilised ligand

O=C(NCC1CCOCC1)c1n[nH]cc1NC(=O)c1c(F)cccc1F  remaining binding (binding; 1 µM): 97%
O=C(O)c1cc(-c2ccc(C3CCNCC3)cc2)c2ccc(-c3ccc(C(F)(F)F)cc3)cc2c1  remaining binding (cell-free assay; 1 µM): 100%
O=C(NCCCN1CCOCC1)c1ccc(Nc2ncc(Cl)c(-c3ccc(Cl)s3)n2)cc1  remaining binding (binding; 1 µM): 100%
CCCCN(CCCC)C(=O)CN1C[C@@H](c2cc(OC)c3c(c2)OCO3)[C@H](C(=O)O)[C@H]1CC(C)(C)CCC  remaining binding (cell-free assay; 1 µM): 100%
N[C@H]1CCN(c2nccc(-c3cnn4ncccc34)n2)C1  remaining binding (binding; 1 µM): 83%
CNC(=O)Nc1ccc2c(c1)[C@@]1(CC2)OC(=O)N(CC(=O)N(Cc2ccc(F)cc2)[C@@H](C)C(F)(F)F)C1=O  remaining binding (cell-free assay; 1 µM): 100%
CC1CCCN1c1nccc(-c2cnn3ncccc23)n1 (stereo not drawn)  remaining binding (binding; 1 µM): 89%
FC(F)(F)Oc1cccc(-c2cnc3ccc(-c4ccncc4)nn23)c1  remaining binding (cell-free assay; 5 µM): 98%
O=C(O)[C@@H]1[C@@H](Cn2nnc3ccccc3c2=O)CC[C@H]1C(=O)c1ccc(OCCC2CCOCC2)cc1  remaining binding (cell-free assay; 1 µM): 100%
c1cnn2ncc(-c3ccnc(N4CCC45COC5)n3)c2c1  remaining binding (binding; 1 µM): 92%
O=C(NCCCN1CCOCC1)c1ccc(Nc2nccc(-c3cc4ccccc4s3)n2)cc1  remaining binding (binding; 1 µM): 100%
C[C@@H]1CCN(c2nccc(-c3cnn4ncccc34)n2)C1  remaining binding (binding; 1 µM): 72%
CN(C)CC#Cc1ccc(OCCCc2sc(N3CCc4cccc(C(=O)Nc5nc6ccccc6s5)c4C3)nc2C(=O)O)c(F)c1  remaining binding (cell-free assay; 1 µM): 100%
COc1cnc(Nc2cccc(S(N)(=O)=O)c2)nc1N1CCN(c2ccccc2)C(=O)C1  remaining binding (binding; 1 µM): 99%
C=CC(=O)N1CCC(C(=O)NCC(=O)N2CCN(c3nc(-c4cnc(N)nc4C(F)F)nc(N4CCOCC4)n3)CC2)CC1  remaining binding (binding; 1 µM): 90%
COc1ncc2cc3ccccc3nc2c1C#N  remaining binding (cell-free assay; 5 µM): 97%
Cc1cnc(Nc2ccc(C(=O)N3CCC(N4CCCC4)CC3)cc2)nc1-c1cc2ccccc2s1  remaining binding (binding; 1 µM): 85%
COc1ccnn2ncc(-c3ccnc(N(C)C)n3)c12  remaining binding (binding; 1 µM): 95%
CCN1CCN(Cc2ccc(C(=O)Nc3ccc(C)c(Oc4ccc5c(c4)CC(=O)N5)c3)cc2C(F)(F)F)CC1  remaining binding (binding; 1 µM): 80%
Cc1cnn2ncc(-c3ccnc(N(C)C)n3)c2c1  remaining binding (binding; 1 µM): 96%
C[C@@H]1CN(c2cc(-c3n[nH]c4ccc(OC5(C)CC5)cc34)ncn2)C[C@H](C)O1  remaining binding (cell-free assay; 0.1 µM): 91%
